Source: PubChem
This is a sample that favours compounds with a hit; in the whole collection about 3.8% have one here.
KCNQ1 block = blocks the human KCNQ1 potassium channel; P51787; CHO-K1 KCNQ1, FluxOR thallium flux fluorescence; active compounds read high; B-score at 10 µM; 1.3% of 310,000 active;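 active = compounds whose thallium flux B-score, printed positive for inhibition, exceeds three library SD while starting fluorescence stays within three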;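 also: channel opened by potassium depolarization with thallium stimulus after 20 min compound exposure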
hERG rescue = compounds protecting human hERG from proarrhythmic drug block; CHO-hERG, FluxOR thallium flux, dofetilide IC70 present; activation (rescue from dofetilide block), less the hit threshold, % at 10 µM; 0.51% of 310,000 active;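 active = activation above the mean of controls blocked by dofetilide plus 5 SD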;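 also: thallium influx through hERG after potassium depolarization seen as dye fluorescence rise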
KCNK9 inh = human KCNK9 channel inhibition. Q9NPC2. HEK293 KCNK9, FluxOR thallium flux fluorescence; active compounds read low. B-score at 10 µM. 1.2% of 310,000 active. AID 488922;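 active = ratio B-score over 3 SD below the library mean, with starting fluorescence within 5 SD of its mean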;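 also: negative B-score means less thallium flux so channel inhibition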
Target sequence (Q9NPC2 whole entry, looked up): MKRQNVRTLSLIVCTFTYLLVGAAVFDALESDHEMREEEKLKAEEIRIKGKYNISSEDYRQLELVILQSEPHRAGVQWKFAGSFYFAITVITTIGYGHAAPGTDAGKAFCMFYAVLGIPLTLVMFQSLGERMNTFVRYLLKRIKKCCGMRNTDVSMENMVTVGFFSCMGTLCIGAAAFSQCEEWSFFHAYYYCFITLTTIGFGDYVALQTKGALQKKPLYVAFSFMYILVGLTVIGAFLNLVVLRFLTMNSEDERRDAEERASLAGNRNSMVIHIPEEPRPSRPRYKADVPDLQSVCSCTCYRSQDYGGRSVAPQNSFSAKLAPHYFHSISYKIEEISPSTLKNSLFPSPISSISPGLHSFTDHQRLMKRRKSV
KCNQ1 pot = potentiates or activates the human KCNQ1 potassium channel | P51787 | CHO-K1 KCNQ1, thallium flux FluxOR fluorescence; active compounds read high | B-score at 10 µM | 0.35% of 310,000 active;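 active = fluorescence ratio B-score, a plate-corrected score, at least three library SD, with initial intensity B-score within 5 SD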
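Assay system: stable KCNQ1 CHO-K1 line; medium: assay buffer, equal DMSO in all wells; timing: 90 min dye loading and 20 min compound exposure, both at room temperature; technique: kinetic FluxOR thallium fluorescence, 10-s 1-Hz baseline, 110-s post-stimulus read; read-out basis: B score of baseline-normalized fluorescence ratio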
Kir21 block = inhibitors of mouse Kir2.1 inward-rectifier potassium channel; P35561; HEK293-Kir2.1, FluxOR thallium flux fluorescence; active compounds read low; B-score at 10 µM; 0.85% of 310,000 active; AID 1672;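 active = fluorescence ratio B-score at or below minus 3 SD of library scores, with starting-brightness B-score within 2 SD, cut at about -4.2 in these data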;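 also: channel flux triggered by added potassium and thallium sulfate stimulus; B-score of peak minus minimum fluorescence over baseline after thallium stimulus; more negative B-score means stronger Kir2.1 block with less thallium influx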
KCNK3 block = human KCNK3 channel inhibition, primary screen | O14649 | CHO-KCNK3 thallium flux, FluxOR fluorescence; active compounds read low | B-score at 10 µM | 0.84% of 340,000 active | AID 602410;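 active = B-score under library mean minus 4 SD, starting fluorescence ratio at most library mean plus 5 SD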;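 also: more negative B-score means stronger inhibition of thallium flux through KCNK3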
KCNK9 block conf = human KCNK9 inhibitor confirmation; shares compounds with KCNK9 inh; HEK293 KCNK9 cells, FluxOR thallium flux fluorescence; inhibition, % at 10 µM; 43% of 4,900 active; AID 492992;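 active = thallium signal inhibited by more than 5 SD of the compound-free buffer control wells, on both duplicate plates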;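 also: 0% = assay buffer control wells without compound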
Kir2-1 spec = mouse Kir2.1 off-target activity of KCNK9 modulators | shares compounds with KCNK9 inh | Kir2.1 cells, FluxOR thallium flux fluorescence | inhibition, % at 10 µM | 4% of 4,900 active | AID 492993;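 active = thallium signal drop more than 5 SD beyond the mean of the no-compound control wells, seen in both duplicate plates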;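 also: signal is fluorescence rise after thallium addition divided by baseline fluorescence; plate controls were assay buffer only for no effect and full block by chlorpromazine control for full effect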
KCNK9 uninduced = second counter-screen for KCNK9 modulators: effect in non-induced cells. non-induced KCNK9-HEK293, FluxOR thallium flux. shares compounds with KCNK9 inh. 40% of 4,900 active. AID 492997. inhibition, % at 10 µM;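 active = thallium signal drop beyond 5 SD of the untreated control mean, on both duplicate plates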;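 also: plate controls were buffer only IC0 wells for no effect and SID17386958 at its maximal inhibitory level for full effect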
Numbers without * were called inactive; i = inactive; · = no result given.

SMILES	KCNQ1 block	hERG rescue	KCNK9 inh	KCNQ1 pot	Kir21 block	KCNK3 block	KCNK9 block conf	Kir2-1 spec	KCNK9 uninduced
O=[N+]([O-])c1cc(S(=O)(=O)C(F)(F)F)ccc1N1CCN(c2ccccc2)CC1	i	-2	-8.3*	i	0.04	i	i	i	35%*
Cc1cccc(-n2c(SCC(=O)O)nc3sc4c(c3c2=O)CCCC4)c1	i	-6	i	i	-0.46	i	·	·	·
CC(=O)NC(c1ccc2ccccc2c1)c1ccc2cccnc2c1O (stereo unspecified)	i	-3	i	i	-1.4	i	·	·	·
COc1ccccc1Nc1cc(C(=O)NCc2cccnc2)c2ccccc2n1	i	-7	i	i	0.23	i	·	·	·
COc1cc(C)c(Cl)cc1S(=O)(=O)NCc1ccco1	i	-5	i	i	-1.5	i	·	·	·
Cc1ccc(F)c(NC(=O)/C(C#N)=C(\O)c2ccc(C(C)(C)C)cc2)c1	7*	-11	i	i	0.8	i	i	i	i
Cc1cc(NC(=O)CCCn2nc([N+](=O)[O-])c(Cl)c2C)no1	i	-9	i	i	0.72	i	·	·	·
O=C(CN1CCN(c2cccc(C(F)(F)F)c2)CC1)N(C1CC1)C1CCS(=O)(=O)C1 (stereo unspecified)	·	·	·	·	·	i	·	·	·
CCc1nc(SCC(=O)N2c3ccccc3Sc3ccccc32)c2ccccc2n1	i	-6	i	i	0.05	i	·	·	·
OC1CCN(Cc2nc(Cc3ccccc3Cl)no2)CC1	i	-3	i	i	1.3	i	·	·	·
CN1CCN(CCCNC(=O)c2ccc(/C=C3\Sc4ccccc4N(Cc4ccccc4F)C3=O)cc2)CC1	i	-39	i	i	-0.9	i	·	·	·
c1ccc(Cc2nnc(Sc3ccccc3)c3ccccc23)cc1	i	-14	-8.5*	i	-0.31	i	46%*	i	37%*
O=S(=O)(Nc1nc2cc3c(cc2nc1Cl)OCCO3)c1ccccc1	i	0	i	i	-0.63	i	·	·	·
CCN=c1scc(-c2ccco2)n1/N=C/c1ccc(OC)c(O)c1	i	-18	i	i	-0.02	i	i	i	i
CC(=O)OC1CCC2C3CCc4cc(O)ccc4C3CCC12C (stereo unspecified)	·	·	·	·	·	i	·	·	·
CCc1ccc(CN(C)C(=O)c2cc(S(=O)(=O)N3CCOCC3)ccc2N2CCCC2)cc1	i	-23	i	i	1.1	i	·	·	·
CCOC(=O)c1ccccc1NC(=O)c1ccc(F)cc1	i	-3	i	i	-0.09	i	·	·	·
CC(C)c1ccc(NC(=O)Cn2ncn3c(cc4ccccc43)c2=O)cc1	i	-11	i	i	1.1	i	·	·	·
Cc1ccc(COc2ccc(C)nc2[N+](=O)[O-])cc1	i	-6	i	i	-16	i	·	·	·
Cc1cccc(CSC(=N)N)c1	i	-11	i	i	-1.1	i	·	·	·
CC1(C)Oc2ccc3ccc(=O)oc3c2/C(=C/NC2CCCCC2)C1=O	8*	-8	-11*	i	0.63	i	35%*	i	34%*
COc1ccc(NC2CCCN(C(=O)CCOc3ccccc3)C2)cc1 (stereo unspecified)	i	-8	i	i	-0.47	i	i	i	i
N#C/C(=C\c1ccccc1[N+](=O)[O-])C(=O)NC1CCCCC1	i	-13	i	i	0.03	i	·	·	·
COc1ccccc1OCc1nc(C#N)c(N2CCCC2)o1	i	-13	i	i	2.4	i	·	·	·
COCCNC(=S)N(CCc1c(C)[nH]c2ccccc12)Cc1ccco1	i	-6	i	i	-4.7*	i	i	i	i
SMILES	KCNQ1 block	hERG rescue	KCNK9 inh	KCNQ1 pot	Kir21 block	KCNK3 block	KCNK9 block conf	Kir2-1 spec	KCNK9 uninduced
O=C(CC(c1ccccc1)c1ccccc1O)NCCc1ccccc1 (stereo unspecified)	i	-8	i	i	-1	i	·	·	·
Cc1ccc(S(=O)(=O)N2CCCCC2)cc1NC(=O)Cn1ncc(Cl)c(Cl)c1=O	·	·	·	·	·	i	·	·	·
Cc1ccc(C)n1-c1nn(S(=O)(=O)c2ccccc2)c2cccc(F)c12	i	-3	-15*	i	0.93	i	58%*	i	42%*
Cc1cccc(/C=C/C(=O)c2cc(Br)ccc(=O)c2O)c1	i	-2	i	25*	0.95	i	i	i	i
CCc1nnc(NC(=O)CSc2ccc(-c3ccc(F)cc3)nn2)s1	i	-9	i	i	1.8	·	·	·	·
COc1cccc(/C=N/Nc2nc(Nc3ccccc3)nc(-n3nc(C)cc3C)n2)c1O	i	-13	-10*	i	-0.45	i	43%*	i	24%*
CCCCNC(=O)C1CCN(Cc2ccc(OCc3ccccc3)c(OC)c2)CC1	i	-4	i	i	-0.39	i	·	·	·
Cc1cc(C(=O)O)oc(=O)c1	i	-9	i	i	1.2	i	·	·	·
Cc1cc(C)c2oc(=O)cc(CN3CCCCC3)c2c1	i	-1	i	i	-0.82	i	i	i	i
CN1CC(c2ccccc2)C2(SC(=S)N(Cc3ccco3)C2=O)C12C(=O)Nc1ccccc12 (stereo unspecified)	i	-3	i	i	-1.6	i	·	·	·
O=C(Nc1nc(-c2cc(Cl)sc2Cl)cs1)c1ccccc1	i	-7	-9.5*	i	0.93	i	34%*	i	i
CCn1nnnc1SCC(=O)N1c2ccccc2Sc2ccccc21	i	1	i	i	-0.52	i	i	i	i
CCCCCCn1c(N2CCN(c3ccccc3)CC2)nc2c1c(=O)n(C)c(=O)n2C	i	-23	-8.5*	i	2.5	i	43%*	i	40%*
CCc1nc(SCC(=O)c2ccc3c(c2)OCCO3)c2ccccc2n1	i	-10	i	i	-1	i	·	·	·
O=[N+]([O-])c1ccc(O)c(/C=N/NC(=S)Nc2ccc(Cl)cc2Cl)c1	i	-8	i	i	0.68	i	i	i	i
